Screening results: PubChem BioAssay, The Scripps Research Institute Molecular Screening Center
A selection: hits, their analogues and other compounds. The true share with any hit is near 1.8%.
CHRM4 PAM: positive allosteric modulators of human muscarinic M4 receptor. P08173. CHO-K1 hM4/Gqi5, Fluo-8 calcium fluorescence, ACh EC20; 0% = ACh EC20, 100% = maximal ACh. hit rate 0.4% among 360,000. activation, % at 3 µM;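 active = activation above its plate's cutoff, the mean activation of sample wells plus 3 SD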
Target sequence (P08173 whole entry, looked up): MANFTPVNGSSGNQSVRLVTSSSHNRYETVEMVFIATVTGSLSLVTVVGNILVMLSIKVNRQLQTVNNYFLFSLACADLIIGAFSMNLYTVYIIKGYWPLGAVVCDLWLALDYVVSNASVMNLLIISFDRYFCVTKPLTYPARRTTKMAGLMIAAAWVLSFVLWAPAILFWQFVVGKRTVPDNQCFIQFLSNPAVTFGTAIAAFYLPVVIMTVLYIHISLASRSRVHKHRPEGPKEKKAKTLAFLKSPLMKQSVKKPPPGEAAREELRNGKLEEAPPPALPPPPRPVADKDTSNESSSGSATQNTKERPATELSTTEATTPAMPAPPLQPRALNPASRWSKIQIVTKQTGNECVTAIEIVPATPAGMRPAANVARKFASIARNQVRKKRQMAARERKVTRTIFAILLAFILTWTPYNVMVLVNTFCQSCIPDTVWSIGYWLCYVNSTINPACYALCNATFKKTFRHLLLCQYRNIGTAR
CHRM4 antagonist: blocks acetylcholine activation of human M4 receptor | hit rate 0.73% among 360,000 | P08173 | inhibition, % at 3 µM | CHO-hM4 cells, ACh EC80, Fluo-8 calcium fluorescence | AID 624125;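 active = inhibition above its plate's cutoff, the mean inhibition of sample wells plus 3 SD, cut at about 27% in these data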;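 also: 0% = acetylcholine EC80 with DMSO and 100% = DMSO without agonist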
CHRM4 agonist: CHRM4 agonism in calcium assay | AID 624127 | CHO-K1 hM4/Gqi5, Fluo-8 calcium fluorescence; vehicle 0%, full acetylcholine response 100% | hit rate 0.14% among 360,000 | P08173 | activation, % at 3 µM;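 active = activation above the run mean over all test wells plus 3 SD, cut at about 32% in these data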;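 also: peak over basal fluorescence ratio per well then scaled between controls; 0% = DMSO wells and 100% = acetylcholine at EC100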
CHRM5 agonist: agonists of human muscarinic M5 receptor (CHRM5); activation, % at 3 µM; P08912; CHO-K1 hM5 cells, Fluo-8 calcium fluorescence; 0% DMSO wells, 100% maximal acetylcholine response; hit rate 0.19% among 360,000;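 active = activation above the run's mean over test compounds plus 3 SD, cut at about 23% in these data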;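 also: signal is peak over basal fluorescence ratio across the kinetic read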
M5 antag: blocks acetylcholine activation of human M5 receptor; P08912; CHO-hM5 cells, Fluo-8 calcium fluorescence, ACh EC80; inhibition, % at 3 µM; hit rate 0.59% among 360,000; AID 624040;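 active = inhibition above a per-plate cutoff, the mean of that plate's test compounds plus 3 SD, cut at about 27% in these data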;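 also: 0% = acetylcholine EC80 with DMSO and 100% = DMSO without agonist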
M5 PAM: positive allosteric modulators of human muscarinic M5 receptor. P08912. CHO-K1 hM5, Fluo-8 calcium, ACh EC20 PAM; 0% = ACh EC20, 100% = ACh EC100. activation, % at 3 µM. hit rate 0.3% among 360,000. AID 624038;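 active = activation above the run cutoff, the mean activation of all test compounds plus 3 SD, cut at about 18% in these data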
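Test system: CHO-K1 hM5 cells / Doses: single-point, 3 µM nominal / Times: Post-acetylcholine fluorescence recording 140 s / Technique: Fluo-8 calcium fluorescence / Measure: Max/basal fluorescence ratio as % of EC20–EC100 ACh window / Benchmarks: low control EC20 acetylcholine (0%), high control EC100 acetylcholine (100%) / Replicates: one well per compound, no replicates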
* hit, by the source's call; + = active, no number.

SMILES	CHRM4 PAM	CHRM4 antagonist	CHRM4 agonist	CHRM5 agonist	M5 antag	M5 PAM
CC1CCCN(CC(=O)N2c3ccccc3Sc3ccccc32)C1 (stereo not given)	-22	33*	-1	-14	30*	-34
Cc1ccc(-c2c(C(=O)N/N=C/c3ccsc3)nnn2-c2nonc2N)cc1	-6	-8	8	26*	0	0
O=C(/C=C/c1ccc(F)cc1)NC(=S)NNC(=O)[C@H]1C[C@@H]1c1ccccc1	-9	8	53*	13	29*	-13
CCN(CC1CCCO1)C(=O)c1cc(COc2cc(C)c(Cl)c(C)c2)on1 (stereo not given)	-5	-20	7	-3	2	-3
Cn1nc(Cc2cccc3ccccc23)c(C#N)c1N	10	3	1	5	-4	10
NC(=O)N1c2ccccc2C=Cc2ccccc21	7	-19	2	1	-4	-2
COc1ccc(C(=O)Nn2c(SCc3ccc([N+](=O)[O-])cc3)nc3ccccc3c2=O)cc1	-4	-21	2	-3	6	18*
CCC1CCCCN1C(=O)C(=O)c1cn(CC(=O)N(CC)CC)c2ccccc12 (stereo not given)	-6	1	0	-4	9	-2
CCN(CC)CCNC(=O)C12CC3CC(C)(CC(C)(C3)C1)C2	-13	15	2	-7	9	-13
CCCCn1c(N)c(N(CC(C)C)C(=O)c2ccc(Cl)c(S(=O)(=O)N3CCCC3)c2)c(=O)[nH]c1=O	5	-3	0	-4	-4	6
CC1=C(C)/C(=N\OS(=O)(=O)c2ccc(C)cc2)C=CC1=O	-9	60*	12	13	24	3
CC(O)[C@@H](C(=O)N1CCNCC1)n1cc(CCCCN)nn1 (stereo not given in full)	-20	9	+	1	-7	-5
COc1ccc(OC)c(S(=O)(=O)NC(=O)C2(C)CCN2C(=O)CC2CCCC2)c1 (stereo not given)	9	-14	0	0	-9	6
CCOC(=O)c1ccc(N2C(=O)CC(Nc3ccc(O)cc3)C2=O)cc1 (stereo not given)	-4	-10	0	3	-2	-1
O=C(Nc1cccc(F)c1)c1ccc(-c2cccnc2)c2ccoc12	1	-2	11	0	1	-3
CC(O)Cc1cn([C@@H](CCCCN)C(=O)N2CCNCC2)nn1 (stereo not given in full)	1	-9	0	3	9	6
Nc1c(N(CCC2=CCCCC2)C(=O)C2CC2)c(=O)[nH]c(=O)n1Cc1ccccc1	4	-1	1	0	-5	-2
CC(C)(C)OC(=O)NCc1ccc(CNC(=O)c2[nH]cnc2C(=O)NCC(=O)OCc2ccccc2)cc1	-14	38*	30	11	4	-36
Cn1c(=O)c2[nH]c(CCCCCCCCc3nc4ccccc4[nH]3)nc2n(C)c1=O	-10	30*	14	-7	19	-36
O=C(COc1ccc2ccccc2c1)N[C@@H](C(=O)O)c1ccc(O)cc1	9	-15	2	-5	-1	-3
Fc1ccc(NC(=S)NC2CC3CCCC(C2)N3Cc2cccs2)cc1 (stereo not given)	-6	8	3	-6	32*	-14
CCN(CC)CCOC(=O)C1(C2CCCCC2)CCCCC1	-16	98*	2	-2	99*	-19
COc1ccc(CC(N)c2csc(NC(=O)c3cccs3)n2)cc1 (stereo not given)	-7	-6	9	3	1	1
CCC[C@H]1CN(c2ccc(Br)cc2)C(=O)[C@@H]1CC(=O)Nc1ccc(OC)cc1	-6	-13	1	-1	-7	-1
CCc1c(O)nc(SCC(=O)Nc2ccc(Cl)cc2)n(-c2ccccc2)c1=O	17*	-6	0	3	-2	4
SMILES	CHRM4 PAM	CHRM4 antagonist	CHRM4 agonist	CHRM5 agonist	M5 antag	M5 PAM
COc1ccc(C=C(C(C)=O)C(=O)c2ccccc2)cc1	-3	13	1	-6	8	-1
c1ccc(-c2ncnc3ccccc23)cc1	-2	6	1	-2	14	-4
CC(=O)Nc1ccc(NC(=O)C(C)OC(=O)CCC2CCCC2)cc1 (stereo not given)	2	-4	2	-3	-2	-1
Cc1cc(C)c2c(N)c(C(=O)NC3CCCC3)sc2n1	52*	61*	36*	-3	-3	-9
COC(=O)c1cccc(NC(=O)Nc2ccc(Cl)c(Cl)c2)c1	-8	12	27	12	32*	-26
CC(C)c1ccc(NC(=O)C2CC(=O)N(C3CCCC3)C2)cc1 (stereo not given)	18*	-19	4	-3	6	-3
O=C(NC(=S)N1CCCCC1CO)c1cccs1 (stereo not given)	8	0	0	-4	1	24*
CC(C)(C)NC(=O)C(C1CC1)n1c(-c2ccccc2)nc2ccccc21 (stereo not given)	24*	0	3	0	-9	7
O=C(CSc1nc2[nH]ncc2c(=O)n1-c1ccc(Cl)c(Cl)c1)NCc1ccccc1Cl	-3	1	4	12	6	3
Cc1ccc(C(=O)N2CCc3cc4c(cc3C2C)OCCCO4)cc1 (stereo not given)	-16	0	6	-6	1	1
CC(C)(C)OC(=O)NCCCCCNC(=O)c1nc[nH]c1C(=O)NCc1ccc(CNC(=O)OC(C)(C)C)cc1	-17	54*	34*	2	33*	-38
CC1(C2CC2)NC(=O)N(CC(=O)N2CCN(S(=O)(=O)c3ccc(F)c(F)c3)CC2)C1=O (stereo not given)	5	-1	1	-9	12	-7
Cc1ccc(C(=O)C2C(=O)c3ccccc3C2=O)cc1	6	-10	1	1	-2	5
COc1ccc(CNC(=O)CN(C2CCCCC2)S(C)(=O)=O)cc1	26*	-5	2	-3	-3	7
CCC(=O)N1CCc2cc(S(=O)(=O)CCC(=O)N3CCN(c4ccc(Cl)cc4)CC3)ccc21	-6	2	12	2	28*	-12
Cc1ccccc1OCc1nnc(SCc2nc3ccccc3c(=O)[nH]2)n1C	-15	49*	-1	0	3	-3
CC(C)(C)n1nc2c(c1NC(=O)c1ccc(S(=O)(=O)N3CCCCC3)cc1)CS(=O)C2 (stereo not given)	1	-6	0	-4	6	32*
